Source: ChEMBL document CHEMBL3108707, “Design, synthesis and structure-activity relationships of some novel, highly potent anti-invasive (E)- and (Z)-stilbenes” (2013)
Activity calls are given as the source filed them. The rule behind the calls is not given here.

Columns and labels:
MCF7/6 [1] = test: Antiinvasive activity against human MCF7/6 cells assessed as decrease in occupying outer fibroblast-like and myoblast cell layers at 1 umol/L after 8 days by hematoxylin and eosin staining assay; format: functional, cell-based
How it was run: (§1)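 Precultured heart fragments from 9-day-old chick embryos (0.4 mm diameter) were paired with MCF-7/6 aggregates (0.2 mm). Pairs sat overnight at 37 °C on semi-solid agar, then spun 8 days in suspension (37 °C, 120 rpm, 10% CO₂) with compound added in DMSO. Runs were usually in duplicate; 10 µmol/L often single. 7 µm sections were scored histologically for invasion grade 0–IV, with alternate sections stained with 5D10 antibody.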

MCF7/6 [2] = test: Antiinvasive activity against human MCF7/6 cells assessed as precultured chick heart tissue fragment attachment without occupying heart tissue and outermost fibroblastic cell layers at 1 umol/L after 8 days by hematoxylin and eosin staining assay; format: functional, cell-based; how it was run: as §1
MCF7/6 [3] = test: Antiinvasive activity against human MCF7/6 cells assessed as occupying less than half of original amount of chick precultured heart tissue fragment at 10 umol/L after 8 days by hematoxylin and eosin staining assay; format: functional, cell-based; how it was run: as §1
[4] = Antiinvasive activity against human MCF7/6 cells assessed as minimum log concentration required to show activity after 8 days by hematoxylin and eosin staining-based chick heart invasion assay; format: functional; parameters: unit: log(µmol/L)
How it was run: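 Confronting cultures were set up as chick heart fragments (9-day embryos) plus MCF-7/6 aggregates, 8 days at 37 °C. Compound was dosed in DMSO at 10, 1, 0.1 and 0.01 µmol/L, in duplicate, and grades were scored histologically. c_min is the lowest concentration where both repeats gave grade I or II; inconclusive cases were repeated. A single active repeat counted if all repeats at 10-fold higher were active. The value is reported as log c_min.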

MCF7/6 [5] = test: Antiinvasive activity against human MCF7/6 cells assessed as decrease in occupying outer fibroblast-like and myoblast cell layers at 0.1 umol/L after 8 days by hematoxylin and eosin staining assay; format: functional, cell-based; how it was run: as §1
MCF7/6 [6] = test: Antiinvasive activity against human MCF7/6 cells assessed as occupying more than half of original amount of chick precultured heart tissue fragment at 10 umol/L after 8 days by hematoxylin and eosin staining assay; format: functional, cell-based; how it was run: as §1
MCF7/6 [7] = test: Antiinvasive activity against human MCF7/6 cells assessed as chick precultured heart tissue fragment attachment without occupying heart tissue and outermost fibroblastic cell layer at 0.1 umol/L after 8 days by hematoxylin and eosin staining assay; format: functional, cell-based; how it was run: as §1
MCF7/6 [8] = test: Antiinvasive activity against human MCF7/6 cells assessed as decrease in occupying outer fibroblast-like and myoblast cell layers at 0.01 umol/L after 8 days by hematoxylin and eosin staining assay; format: functional, cell-based; how it was run: as §1
MCF7/6 [9] = test: Antiinvasive activity against human MCF7/6 cells assessed as decrease in occupying outer fibroblast-like and myoblast cell layers at 10 umol/L after 8 days by hematoxylin and eosin staining assay; format: functional, cell-based; how it was run: as §1
MCF7/6 [10] = test: Antiinvasive activity against human MCF7/6 cells assessed as occupying less than half of original amount of heart tissue at 0.1 umol/L after 8 days by hematoxylin and eosin staining assay; format: functional, cell-based; how it was run: as §1
MCF7/6 [11] = test: Antiinvasive activity against human MCF7/6 cells assessed as occupying less than half of original amount of heart tissue at 1 umol/L after 8 days by hematoxylin and eosin staining assay; format: functional, cell-based; how it was run: as §1
MCF7/6 [12] = test: Antiinvasive activity against human MCF7/6 cells assessed as precultured chick heart tissue fragment attachment without occupying heart tissue and outermost fibroblastic cell layer at 10 umol/L after 8 days by hematoxylin and eosin staining assay; format: functional, cell-based; how it was run: as §1

SMILES	Activity (MCF7/6 [1])	logMEC [4]	Activity (MCF7/6 [5])	Activity (MCF7/6 [8])	Activity (MCF7/6 [9])	Activity (MCF7/6 [10])	other results
C(=C\c1ccccc1)/c1ccccc1	Active	-1	Active	–	–	–	Activity (MCF7/6 [2]): Active; Activity (MCF7/6 [3]): inactive
COc1ccc(/C=C/c2ccccc2)cc1	–	-1	Active	–	–	–	Activity (MCF7/6 [6]): inactive; Activity (MCF7/6 [7]): Active
COc1cc(/C=C\c2ccccc2)cc(OC)c1OC	Active	-2	Active	Active	Active	–	Activity (MCF7/6 [2]): Active
Fc1ccc(/C=C\c2ccccc2)cc1	–	-2	–	Active	–	–	–
COc1cc(/C=C/c2ccccc2)cc(OC)c1OC	–	-1	–	–	Active	–	–
Fc1ccc(/C=C/c2ccc(F)cc2)cc1	–	-2	Active	Active	Active	–	–
COc1cc(/C=C/c2ccc(F)cc2)cc(OC)c1OC	–	0	–	–	Active	inactive	–
COc1cc(/C=C\c2ccc(F)cc2)cc(OC)c1OC	–	1	–	–	–	inactive	Activity (MCF7/6 [11]): inactive; Activity (MCF7/6 [12]): Active
COc1ccc(/C=C/c2ccc(F)cc2)cc1	–	-2	Active	Active	Active	–	–
Fc1ccc(/C=C/c2ccccc2)cc1	Active	–	–	–	–	inactive	–
